We go through 4 compounds from ChEMBL document CHEMBL4371006, “Discovery of N-[4-(Quinolin-4-yloxy)phenyl]benzenesulfonamides as Novel AXL Kinase Inhibitors” (J Med Chem, 2018).

A word on the T/C: it is the ratio of treated to control.

For data set [1], the target named is Receptor tyrosine-protein kinase erbB-2 (Homo sapiens) (UniProt P04626). The experiment in a line: Binding affinity to ERBB2 (unknown origin) at 10 uM. The procedure, abridged:
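HTRF kinase assay for HER2 at 10 µM compound, triplicate: biotinylated peptide phosphorylated, detected by europium cryptate anti-phospho antibody and streptavidin-XL665 TR-FRET; percent inhibition.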

For data set [2] the target is unchanged. The experiment in a line: Inhibition of ERBB2 (unknown origin) using biotinylated peptide as substrate at 10 uM by TR-FRET assay. Background: In TR-FRET formats the signal depends on donor and acceptor labels being close together.
The target is the same in data set [3]. Description: Inhibition of ERBB2 (unknown origin) using biotinylated peptide as substrate at 10 uM by TR-FRET assay. A digest of the protocol: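 HTRF (TR-FRET) kinase assay at 10 µmol/L compound, in triplicate. A biotinylated kinase-specific peptide is phosphorylated. Detection uses a europium cryptate-labeled anti-phospho-residue antibody as donor and XL665-streptavidin as acceptor. Result is percent inhibition.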

Data set [4] addresses Tyrosine-protein kinase SYK (Homo sapiens) (UniProt P43405). Description: Inhibition of SYK (unknown origin) using fluorescence labeled peptide as substrate at 10 uM by IMAP assay. A digest of the protocol:
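Kinase selectivity profiling, run by a contract lab, with the test compound at 10 µmol/L in triplicate. In the IMAP format, the kinase phosphorylates a fluorescently labelled substrate peptide in solution. A binding solution of trivalent metal-based nanoparticles is then added to capture the phosphopeptide, and the drop in rotational speed is read as fluorescence polarization. Results are given as percent inhibition of each kinase.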

Data set [5] addresses Fibroblast growth factor receptor 3 (Homo sapiens) (UniProt P22607). The experiment in a line: Inhibition of FGFR3 (unknown origin) using fluorescence labeled peptide as substrate at 10 uM by IMAP assay. A digest of the protocol: (§1)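 IMAP fluorescence-polarization kinase assay at 10 µmol/L compound, run in triplicate by a contract lab. A fluorescently labeled substrate peptide is phosphorylated, then nanoparticles carrying trivalent metal bind the phosphopeptide and slow its rotation. Read-out is fluorescence polarization, expressed as percent inhibition.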

For data set [6], the target named is Epithelial discoidin domain-containing receptor 1 (Homo sapiens) (UniProt Q08345). The experiment in a line: Inhibition of DDR1 (unknown origin) using biotinylated peptide as substrate at 10 uM by TR-FRET assay.
Data set [7] has as its target Receptor-type tyrosine-protein kinase FLT3 (Homo sapiens) (UniProt P36888). Description: Inhibition of FLT3 (unknown origin) using fluorescence labeled peptide as substrate at 10 uM by IMAP assay. The procedure, abridged: as §1
Data set [8] shares this target. Description: Inhibition of FLT3 (unknown origin) using biotinylated peptide as substrate at 10 uM by TR-FRET assay.
For data set [9], the target named is Tyrosine-protein kinase SYK (Homo sapiens) (UniProt P43405). The experiment in a line: Inhibition of SYK (unknown origin) using fluorescence labeled peptide as substrate at 10 uM by IMAP assay.
Data set [10] deals with Proto-oncogene tyrosine-protein kinase receptor Ret (Homo sapiens) (UniProt P07949). The experiment in a line: Inhibition of RET (unknown origin) using fluorescently-labeled peptide as substrate at 10 uM by IMAP fluorescence polarization assay.
Data set [11] concerns the target Serine/threonine-protein kinase B-raf (Homo sapiens) (UniProt P15056). Description: Binding affinity to BRAF (unknown origin) at 10 uM.
Data set [12] in a line: Antitumor activity against AXL expressing mouse MXT cells allografted in mouse assessed as survival time at 5 mg/kg, ip qd administered 21 consecutive days (reference value: 100%). Format: functional. A digest of the protocol: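 MXT mammary tumour cells implanted subcutaneously and staged to about 125 mm3. Dosing then began: once daily ip for 21 consecutive days, at 5 or 15 mg/kg, alongside a vehicle group, with 7 animals per group. Survival in days was recorded for each animal and given as mean ± SD, and as T/C% against the vehicle group (vehicle = 100%).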

Data set [13] in a line: Toxicity in mouse allografted with AXL expressing mouse MXT cells assessed as morbidity at 15 mg/kg, ip qd administered 21 consecutive days. Format: organism-based. The note with it: in vivo.
Data set [14] can be described thus: Toxicity in mouse allografted with AXL expressing mouse MXT cells assessed as weight loss at 15 mg/kg, ip qd administered 21 consecutive days. The format is organism-based. The note with it: in vivo.
Data set [15] in a line: Antitumor activity against AXL expressing mouse MXT cells allografted in mouse assessed as reduction in tumor size at 15 mg/kg, ip qd administered 21 consecutive days relative to control. More on the design: scale not given: the % may be the effect or the level left. The format is functional. A digest of the protocol:
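MXT mammary tumor cells implanted subcutaneously, grown to about 125 mm3, then dosed ip once daily for 21 consecutive days at 5 or 15 mg/kg vs vehicle, 7 animals/group; tumor size compared with vehicle after 3 weeks, survival also recorded.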

Data set [16] addresses Serine/threonine-protein kinase TBK1 (Homo sapiens, UniProt Q9UHD2). Description: Binding affinity to TBK1 in SILAC-labeled human MDA-MB-231 cells lysate by mass spectrometry based kinAffinity assay. The format is subcellular. The procedure, abridged: (§2)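 MDA-MB-231 lysate applied to KinAffinity matrix of immobilized broadband kinase inhibitors at graded densities to obtain BC50 per target. Competition then run with increasing free compound to give CC50; Kd derived by Cheng-Prusoff. Two competition experiments in parallel to check equilibrium, one with lysate pre-incubated with compound before adding matrix. Quantitation by mass spectrometry.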

The next data set concerns the target LIM domain kinase 2 (Homo sapiens, UniProt P53671). The experiment in a line: Binding affinity to LIMK2 in SILAC-labeled human MDA-MB-231 cells lysate by mass spectrometry based kinAffinity assay. The format is subcellular. The procedure, abridged: (§3)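 Chemical proteomics: MDA-MB-231 lysate bound to matrix of immobilized broad kinase inhibitors at several densities (BC50), then competed with increasing free compound (CC50); proteins quantified by mass spectrometry, Kd via Cheng-Prusoff. Two competition formats run in parallel to check equilibrium.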

Data set [17] is described as follows: Apparent volume of distribution in mouse at 3 mg/kg, iv by LC/MS/MS analysis. Conditions: in vivo, read-out: Vz.
Data set [18] has as its target MAP/microtubule affinity-regulating kinase 4 (Homo sapiens, UniProt Q96L34). The experiment in a line: Binding affinity to MARK4 in SILAC-labeled human MDA-MB-231 cells lysate by mass spectrometry based kinAffinity assay. Format: subcellular. A digest of the protocol:
as §3

Data set [19] concerns the target Hepatocyte growth factor receptor (Homo sapiens, UniProt P08581). Description: Binding affinity to c-MET in SILAC-labeled human MDA-MB-231 cells lysate by mass spectrometry based kinAffinity assay. The format is subcellular. The procedure, abridged: as §2
The target of data set [20] is Cyclin-dependent kinase 18 (Homo sapiens, UniProt Q07002). The experiment in a line: Binding affinity to PCTK3 in SILAC-labeled human MDA-MB-231 cells lysate by mass spectrometry based kinAffinity assay. Format: subcellular. A digest of the protocol: as §2
Data set [21] deals with Mitogen-activated protein kinase kinase kinase 3 (Homo sapiens, UniProt Q99759). The experiment in a line: Binding affinity to MAP3K3 in SILAC-labeled human MDA-MB-231 cells lysate by mass spectrometry based kinAffinity assay. The format is subcellular. The procedure, abridged:
as §3

Data set [22] addresses Mitogen-activated protein kinase kinase kinase kinase 4 (Homo sapiens, UniProt O95819). Description: Binding affinity to MAP4K4 in SILAC-labeled human MDA-MB-231 cells lysate by mass spectrometry based kinAffinity assay. The format is subcellular. The procedure, abridged:
as §3

Data set [23] concerns the target Delta(3,5)-Delta(2,4)-dienoyl-CoA isomerase, mitochondrial (Homo sapiens, UniProt Q13011). Description: Binding affinity to ECH1 in SILAC-labeled human MDA-MB-231 cells lysate by mass spectrometry based kinAffinity assay. The format is subcellular. The procedure, abridged:
as §3

The source made the active and inactive calls. The rule behind the calls is not given here. Where only a bound is given, the exact number is not on record here.

Chain of Receptor tyrosine-protein kinase erbB-2 (Homo sapiens) (P04626 whole entry): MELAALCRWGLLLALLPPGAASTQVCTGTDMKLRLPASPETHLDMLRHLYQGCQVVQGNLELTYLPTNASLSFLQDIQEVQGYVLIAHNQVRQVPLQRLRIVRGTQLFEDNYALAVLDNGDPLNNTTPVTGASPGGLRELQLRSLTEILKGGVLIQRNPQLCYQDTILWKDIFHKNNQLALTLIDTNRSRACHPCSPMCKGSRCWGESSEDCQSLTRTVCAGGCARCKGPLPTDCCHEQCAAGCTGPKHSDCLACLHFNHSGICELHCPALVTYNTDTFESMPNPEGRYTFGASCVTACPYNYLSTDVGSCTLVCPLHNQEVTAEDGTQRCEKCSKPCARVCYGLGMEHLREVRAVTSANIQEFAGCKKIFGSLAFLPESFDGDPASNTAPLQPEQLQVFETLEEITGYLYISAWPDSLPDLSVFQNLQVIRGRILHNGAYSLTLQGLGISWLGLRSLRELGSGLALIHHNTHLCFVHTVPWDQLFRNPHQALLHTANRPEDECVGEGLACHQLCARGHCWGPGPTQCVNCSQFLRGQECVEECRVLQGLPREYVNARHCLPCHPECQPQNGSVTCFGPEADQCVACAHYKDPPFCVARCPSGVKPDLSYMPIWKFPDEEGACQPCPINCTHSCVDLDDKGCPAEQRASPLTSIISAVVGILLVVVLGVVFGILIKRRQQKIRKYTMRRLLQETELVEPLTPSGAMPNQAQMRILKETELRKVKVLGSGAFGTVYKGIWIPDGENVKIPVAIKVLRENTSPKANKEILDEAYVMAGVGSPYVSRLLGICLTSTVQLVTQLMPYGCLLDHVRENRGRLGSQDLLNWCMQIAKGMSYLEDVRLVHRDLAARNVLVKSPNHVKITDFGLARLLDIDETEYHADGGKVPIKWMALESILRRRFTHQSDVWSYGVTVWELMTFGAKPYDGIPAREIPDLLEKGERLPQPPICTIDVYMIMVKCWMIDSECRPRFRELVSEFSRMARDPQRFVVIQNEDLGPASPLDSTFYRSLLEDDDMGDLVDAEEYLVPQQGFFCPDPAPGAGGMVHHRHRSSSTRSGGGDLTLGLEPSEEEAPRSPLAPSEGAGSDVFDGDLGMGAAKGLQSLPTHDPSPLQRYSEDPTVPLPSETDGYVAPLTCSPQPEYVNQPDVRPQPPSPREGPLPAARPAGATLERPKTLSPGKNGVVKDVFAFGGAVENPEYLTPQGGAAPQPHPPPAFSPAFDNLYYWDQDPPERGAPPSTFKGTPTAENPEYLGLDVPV
Chain of Receptor-type tyrosine-protein kinase FLT3 (Homo sapiens) (P36888 whole entry): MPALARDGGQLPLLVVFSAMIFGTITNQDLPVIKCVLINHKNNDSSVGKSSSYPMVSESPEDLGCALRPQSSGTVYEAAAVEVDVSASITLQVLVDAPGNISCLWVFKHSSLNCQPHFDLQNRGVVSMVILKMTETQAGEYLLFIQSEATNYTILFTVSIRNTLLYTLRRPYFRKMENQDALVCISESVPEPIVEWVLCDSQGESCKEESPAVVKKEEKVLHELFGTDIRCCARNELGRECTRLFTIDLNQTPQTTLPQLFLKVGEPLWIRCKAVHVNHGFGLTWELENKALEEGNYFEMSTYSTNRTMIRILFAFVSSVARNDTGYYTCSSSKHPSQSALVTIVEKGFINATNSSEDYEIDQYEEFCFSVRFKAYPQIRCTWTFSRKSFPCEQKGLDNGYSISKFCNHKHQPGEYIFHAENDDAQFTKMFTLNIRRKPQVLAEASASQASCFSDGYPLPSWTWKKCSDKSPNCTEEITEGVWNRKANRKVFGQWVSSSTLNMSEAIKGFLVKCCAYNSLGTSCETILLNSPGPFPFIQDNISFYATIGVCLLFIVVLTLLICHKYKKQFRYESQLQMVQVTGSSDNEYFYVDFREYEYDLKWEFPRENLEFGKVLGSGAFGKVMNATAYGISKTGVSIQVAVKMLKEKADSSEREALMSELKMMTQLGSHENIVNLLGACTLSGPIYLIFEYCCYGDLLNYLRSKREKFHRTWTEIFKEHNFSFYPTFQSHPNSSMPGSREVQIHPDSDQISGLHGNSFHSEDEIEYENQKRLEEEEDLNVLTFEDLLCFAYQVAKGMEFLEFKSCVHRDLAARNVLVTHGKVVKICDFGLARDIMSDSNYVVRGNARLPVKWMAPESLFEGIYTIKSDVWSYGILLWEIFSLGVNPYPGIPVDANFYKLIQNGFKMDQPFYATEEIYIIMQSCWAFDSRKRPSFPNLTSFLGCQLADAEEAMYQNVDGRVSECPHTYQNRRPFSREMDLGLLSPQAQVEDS
Chain of Serine/threonine-protein kinase B-raf (Homo sapiens) (P15056 whole entry): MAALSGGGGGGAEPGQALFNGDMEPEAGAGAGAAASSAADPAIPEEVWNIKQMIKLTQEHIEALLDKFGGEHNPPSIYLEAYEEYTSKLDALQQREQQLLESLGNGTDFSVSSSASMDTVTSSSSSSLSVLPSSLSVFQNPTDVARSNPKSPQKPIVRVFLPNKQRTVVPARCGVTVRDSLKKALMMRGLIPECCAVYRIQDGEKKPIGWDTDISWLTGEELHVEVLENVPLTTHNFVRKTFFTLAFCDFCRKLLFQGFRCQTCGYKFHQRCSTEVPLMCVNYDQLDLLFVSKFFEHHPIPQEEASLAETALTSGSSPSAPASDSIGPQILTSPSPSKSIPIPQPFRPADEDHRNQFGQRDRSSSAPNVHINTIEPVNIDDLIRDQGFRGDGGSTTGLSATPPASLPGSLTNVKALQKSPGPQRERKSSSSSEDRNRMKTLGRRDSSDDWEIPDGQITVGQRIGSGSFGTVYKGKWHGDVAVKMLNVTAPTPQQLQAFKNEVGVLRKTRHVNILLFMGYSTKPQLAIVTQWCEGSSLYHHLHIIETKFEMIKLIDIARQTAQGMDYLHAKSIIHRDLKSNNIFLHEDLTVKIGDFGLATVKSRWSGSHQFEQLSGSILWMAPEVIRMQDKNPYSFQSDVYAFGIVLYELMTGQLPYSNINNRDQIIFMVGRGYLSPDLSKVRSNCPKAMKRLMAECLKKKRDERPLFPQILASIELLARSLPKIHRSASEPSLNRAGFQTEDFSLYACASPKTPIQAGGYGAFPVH
Chain of Fibroblast growth factor receptor 3 (Homo sapiens) (P22607 23-806 limits assumed): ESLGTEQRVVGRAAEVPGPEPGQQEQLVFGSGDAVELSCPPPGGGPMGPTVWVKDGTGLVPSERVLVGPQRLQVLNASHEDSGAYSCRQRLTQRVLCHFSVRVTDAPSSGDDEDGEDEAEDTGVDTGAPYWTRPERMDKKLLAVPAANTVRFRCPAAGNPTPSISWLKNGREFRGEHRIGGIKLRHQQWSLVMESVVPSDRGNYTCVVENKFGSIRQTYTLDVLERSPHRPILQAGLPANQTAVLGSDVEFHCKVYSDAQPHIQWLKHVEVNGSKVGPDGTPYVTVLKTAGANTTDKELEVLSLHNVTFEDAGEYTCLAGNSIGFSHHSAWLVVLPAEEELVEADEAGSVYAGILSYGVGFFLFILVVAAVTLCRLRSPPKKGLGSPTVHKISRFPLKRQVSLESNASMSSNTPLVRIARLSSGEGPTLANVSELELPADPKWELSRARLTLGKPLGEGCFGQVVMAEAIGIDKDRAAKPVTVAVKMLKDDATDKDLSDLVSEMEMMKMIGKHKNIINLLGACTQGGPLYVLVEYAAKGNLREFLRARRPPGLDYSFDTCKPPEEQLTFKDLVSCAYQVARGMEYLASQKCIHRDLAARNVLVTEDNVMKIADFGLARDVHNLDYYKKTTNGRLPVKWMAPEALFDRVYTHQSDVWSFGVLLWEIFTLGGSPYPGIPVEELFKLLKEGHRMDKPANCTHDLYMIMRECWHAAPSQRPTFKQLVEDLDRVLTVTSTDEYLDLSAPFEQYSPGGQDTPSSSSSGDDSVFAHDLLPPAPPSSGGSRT
Chain of Delta(3,5)-Delta(2,4)-dienoyl-CoA isomerase, mitochondrial (Q13011 whole entry): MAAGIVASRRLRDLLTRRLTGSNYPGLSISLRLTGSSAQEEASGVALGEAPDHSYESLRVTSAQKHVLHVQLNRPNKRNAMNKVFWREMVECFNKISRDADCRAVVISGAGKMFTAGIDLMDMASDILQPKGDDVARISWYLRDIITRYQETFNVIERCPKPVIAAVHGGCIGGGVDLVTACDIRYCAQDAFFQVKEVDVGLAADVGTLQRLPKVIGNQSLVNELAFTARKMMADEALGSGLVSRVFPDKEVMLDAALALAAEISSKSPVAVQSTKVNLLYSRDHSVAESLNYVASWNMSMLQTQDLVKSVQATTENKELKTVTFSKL
Chain of Serine/threonine-protein kinase TBK1 (Q9UHD2 whole entry): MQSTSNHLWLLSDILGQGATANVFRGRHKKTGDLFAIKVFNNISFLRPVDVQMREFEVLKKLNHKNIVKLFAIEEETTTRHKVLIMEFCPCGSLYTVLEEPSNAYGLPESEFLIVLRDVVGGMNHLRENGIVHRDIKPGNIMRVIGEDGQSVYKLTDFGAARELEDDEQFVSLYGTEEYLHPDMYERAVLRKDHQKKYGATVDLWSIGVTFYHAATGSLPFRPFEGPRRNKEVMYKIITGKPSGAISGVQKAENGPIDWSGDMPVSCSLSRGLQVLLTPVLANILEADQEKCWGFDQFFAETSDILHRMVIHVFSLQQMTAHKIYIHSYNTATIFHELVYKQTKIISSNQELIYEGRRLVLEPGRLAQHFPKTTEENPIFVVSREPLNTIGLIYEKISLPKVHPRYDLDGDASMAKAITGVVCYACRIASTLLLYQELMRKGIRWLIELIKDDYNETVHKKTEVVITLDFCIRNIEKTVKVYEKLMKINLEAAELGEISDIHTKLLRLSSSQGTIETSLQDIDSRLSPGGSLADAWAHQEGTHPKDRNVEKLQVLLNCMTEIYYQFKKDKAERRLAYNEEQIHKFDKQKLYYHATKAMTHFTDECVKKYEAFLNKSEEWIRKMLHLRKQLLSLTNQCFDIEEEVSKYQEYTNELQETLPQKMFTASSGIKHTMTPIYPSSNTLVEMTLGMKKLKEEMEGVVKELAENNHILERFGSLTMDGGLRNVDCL

Turning to `COc1cc2c(Oc3ccc(NS(=O)(=O)c4ccccc4C(F)(F)F)cc3F)ccnc2cc1OCCCN1CCN(C)CC1`, the inhibition result in data set [1], in data set [2], in data set [3], in [4], in data set [5] and in data set [6] was “Active” in each case. The inhibition result in [7], in data set [8], in data set [9], in [10] and in [11] was “Active” each time.

As for `COc1cc2c(Oc3ccc(NS(=O)(=O)c4cc(F)ccc4F)cc3F)ccnc2cc1OCCCN1CCCC(C)C1` (centres undefined), the T/C in data set [12] is recorded as 118%. In addition, the Activity result in [13] is on record as “Non-Toxic”; in [14], “Non-Toxic”; in [15], 40%.

Regarding `COc1cc2c(Oc3ccc(NS(=O)(=O)c4c(F)cccc4F)cc3F)ccnc2cc1OCCCN1CCN(C)CC1`, the entries for the “Kd(free)” value (in data set [16]; at LIM domain kinase 2) were 3.273 µM and 2.784 µM, respectively.

Consider `COc1cc2c(Oc3ccc(NS(=O)(=O)c4cc(F)ccc4F)cc3F)ccnc2cc1OCCCN1CCN(C)CC1`, for which the Vd in [17] turned out to be 10.2 L/kg. Further, the “Kd(free)” value in data set [18] is 5.975 µM; in data set [19] it was 0.041 µM; in data set [20], over 6.194 µM; in [21], 3.133 µM; in [22] it was 3.75 µM; in data set [23], 2.857 µM.
